Measurements: publication PMC12840579 (Biomedicine & pharmacotherapy = Biomedecine & …, 2025)
Blank lines part the entries; values can stand above or below the molecule they belong to.

Key:
[1] = biological target: ADAM17 (Homo sapiens, UniProt P78536); assay: ADAM17 fluorogenic proteolytic activity assay; type: biochemical; conditions: GM6001 10 μM
[2] = biological target: T1, ADAM10 (Homo sapiens, UniProt O14672); assay: ADAM10 fluorogenic proteolytic activity assay; type: biochemical; conditions: GM6001 10 μM
T1 sequence (O14672 214-748): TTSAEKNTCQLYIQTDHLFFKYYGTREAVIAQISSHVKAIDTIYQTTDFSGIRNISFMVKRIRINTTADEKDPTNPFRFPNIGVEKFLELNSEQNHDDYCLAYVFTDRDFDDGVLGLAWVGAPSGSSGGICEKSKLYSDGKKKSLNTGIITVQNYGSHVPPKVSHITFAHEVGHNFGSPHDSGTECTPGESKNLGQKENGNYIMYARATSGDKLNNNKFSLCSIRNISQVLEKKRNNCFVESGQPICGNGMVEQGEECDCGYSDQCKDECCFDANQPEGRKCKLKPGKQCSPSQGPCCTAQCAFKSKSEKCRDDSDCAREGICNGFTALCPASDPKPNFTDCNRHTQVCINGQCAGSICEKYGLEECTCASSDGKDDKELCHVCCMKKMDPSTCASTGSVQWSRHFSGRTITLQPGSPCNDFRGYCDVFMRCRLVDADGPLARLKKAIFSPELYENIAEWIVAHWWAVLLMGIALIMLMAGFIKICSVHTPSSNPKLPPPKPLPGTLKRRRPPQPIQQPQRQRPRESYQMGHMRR
Outline: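 Recombinant ADAM10 from a fluorogenic assay kit, pre-incubated with test compound at the indicated concentrations for 30 min at room temperature, then substrate added. Substrate cleavage read by fluorescence (ex 485 nm, em 530 nm). GM6001 was the positive control. Triplicate runs, mean ± SEM (n = 3).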

[3] = tested on: wild-type HEK293 cells lacking TREM2/DAP12 expression; assay: Intracellular calcium measurement; type: cell-based, human
Outline: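 Wild-type HEK293 cells lacking TREM2/DAP12 were grown in 96-well clear-bottom black plates. They were loaded for 1 h with Fluo-4 NW dye in 100 μL assay buffer, then test compound was added. Fluorescence was captured on an automated imaging system. Ionomycin served as the control for intact calcium signalling.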

[4] = tested on: TREM2 signaling (SYK phosphorylation Y525/526) in HEK293-hTREM2/DAP12 cells; assay: Phospho-SYK AlphaLISA in HEK293-hTREM2/DAP12 cells; type: cell-based, human
Outline: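 HEK-hTREM2/DAP12 cells were seeded at 5 × 10⁴ per well in DMEM with 10% FBS and held 24 h at 37 °C, 5% CO2. Medium was replaced with compound in complete medium, DMSO as vehicle. Time course: 25 μM for 5, 15, 30 or 60 min. Dose series: 5–100 μM final for 60 min. Kit-lysed cells were assayed for pSYK Y525/526 by two-antibody bead AlphaLISA; 3 independent experiments, n=6 per condition, mean ± SEM.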

[5] = tested on: BV2 murine microglial cells; assay: Phagocytosis assay with fluorescent latex beads; type: cell-based; conditions: 25 μM, 30 min before beads (30 min)
Outline: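 Murine BV2 microglia were serum-starved, then exposed to 25 μM test compound or DMSO vehicle for 30 min. Green fluorescent latex beads were added for a further 30 min at 37 °C. Cells were washed with ice-cold PBS, fixed in 4% PFA, immunostained for IBA1 and imaged by fluorescence microscopy. A phagocytic cell was an IBA1+ cell with ≥1 internalised bead, expressed as % of vehicle; mean ± SEM (n = 3).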

[6] = 25 μM, time-course 5-60 minutes

Sequence of ADAM17 (P78536 215-824): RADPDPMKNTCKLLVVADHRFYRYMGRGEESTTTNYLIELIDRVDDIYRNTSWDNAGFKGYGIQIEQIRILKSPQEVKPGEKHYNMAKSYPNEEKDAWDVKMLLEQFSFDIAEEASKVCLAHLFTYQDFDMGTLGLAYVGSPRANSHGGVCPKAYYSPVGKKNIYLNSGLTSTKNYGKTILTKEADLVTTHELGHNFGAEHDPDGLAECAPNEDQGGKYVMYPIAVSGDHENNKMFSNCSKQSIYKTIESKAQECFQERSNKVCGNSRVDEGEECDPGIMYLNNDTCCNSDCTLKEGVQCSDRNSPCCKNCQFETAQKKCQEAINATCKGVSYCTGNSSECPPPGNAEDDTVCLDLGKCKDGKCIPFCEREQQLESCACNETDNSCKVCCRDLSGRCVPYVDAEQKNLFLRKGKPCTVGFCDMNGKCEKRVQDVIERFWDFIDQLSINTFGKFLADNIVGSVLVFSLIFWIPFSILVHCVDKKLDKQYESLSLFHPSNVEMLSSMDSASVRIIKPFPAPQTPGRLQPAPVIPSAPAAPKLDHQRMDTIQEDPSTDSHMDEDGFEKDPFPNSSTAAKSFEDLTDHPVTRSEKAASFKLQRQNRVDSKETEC

effect on ADAM17 protease activity (positive control) [1]: potently inhibited | effect on ADAM10 protease activity (positive control) [2]: potently inhibited
Molecule: CNC(=O)[C@H](Cc1c[nH]c2ccccc12)NC(=O)[C@@H](CC(=O)NO)CC(C)C [GM6001]

Molecule: C[C@H](CCC(=O)O)C[C@H](C)C[C@H](C)C(=O)/C=C(\O)[C@H](C)C[C@H](C)C/C=C/[C@@H](C)[C@@H](O)[C@@H](C)[C@@H](O)C[C@@H]1CC[C@@](C)([C@H]2CC[C@@](C)([C@@H](C)O)O2)O1 [ionomycin]
calcium response in wild-type cells ([3]; ionomycin 10 μM): ~ 8 fold

Molecule: VG-3927
time at which SYK phosphorylation is first detected [4, 6]: 5 min | time of peak SYK phosphorylation [4, 6]: 60 min | concentration of maximal SYK phosphorylation ([4]; 60 minutes treatment, 5-100 μM): 25 µM | lowest concentration with SYK phosphorylation ([4]; 60 minutes treatment, 5-100 μM): 5 µM | increase in proportion of phagocytic cells vs vehicle [5]: approximately 45% | calcium mobilization in wild-type cells ([3]; VG-3927 30 μM): neither VG-3927 (30 μM) nor As48 (100 μM) elicited any detectable calcium mobilization
